# Experimental data from PMC6986167 (Pharmacogenomics and Personalized Medicine, 2020).
# Several values for one entry are separate records, joined by “and”; a condition that tells them apart may be missing. Identical values can stand only once. Like-named read-outs stand apart in the source and are kept apart here.
# Legend:
# [1] = data from the centers; cited from earlier work
# [2] = Minimal equilibrium rivaroxaban concentration in blood plasma by HPLC-MS; type: in vivo, patients
# Outline: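 Plasma thawed at room temperature, protein-precipitated with methanol plus 0.1% hydrogen chloride 9:1, vortexed, left 10 min, spun 9000 RCF 10 min. C18 column at 40°C, isocratic ammonium acetate/formic acid, water:acetonitrile 70:30. Validated 5–1000 ng/mL. Genotypes by real-time PCR on EDTA blood.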
# [3] = AF patients, p = 0.02, cited from earlier work
# [4] = tested on: platelets (ADP-activated, P2Y12 Reactivity Units)
# [5] = carriership of low function allelic variants, patients on clopidogrel; cited from earlier work
structure (smiles),measurement,setting,value
O=C(NC[C@H]1CN(c2ccc(N3CCOCC3=O)cc2)C(=O)O1)c1ccc(Cl)s1 [Rivaroxaban],average level of plasma concentration of rivaroxaban,[1],40 ng/mL
same,patients beyond the therapeutic range,[1],~40%
same,variation of plasma concentration of rivaroxaban,[1],15 fold
same,"Rivaroxaban concentration, M","[2]; ABCB1 3435 C>T CT+TT, N=73",80.6
same,"Rivaroxaban concentration, M","[2]; ABCB1 rs4148738 CC, N=19",78.8
same,"Rivaroxaban concentration, M","[2]; ABCB1 rs4148738 CT+TT, N=84",78.9
same,"Rivaroxaban concentration, M","[2]; CYP2C19*2 GA+AA, N=31",86.2
same,"Rivaroxaban concentration, M","[2]; CYP2C19*2 GG, N=72",75.7
same,"Rivaroxaban concentration, M","[2]; CYP3A5*3 AG+AA, N=19",69.7
same,"Rivaroxaban concentration, M","[2]; CYP3A5*3 GG, N=84",81.6
same,rivaroxaban concentration,[2]; patients with HAS-BLED 3–9,92.3 ± 64.9
same,rivaroxaban concentration,[2]; patients with HAS-BLED <3,67.2 ± 47.4
same,equilibrium rivaroxaban concentration,[3]; first value of bleeding comparison,48±30
same,equilibrium rivaroxaban concentration,[3]; second value of bleeding comparison,34 ± 26
COC(=O)[C@H](c1ccccc1Cl)N1CCc2sccc2C1 [clopidogrel],"Platelet reactivity units (PRU), M","[4]; ABCB1 3435 C>T CC, N=30",136.8 PRU
same,"Platelet inhibition rate (%), M","[4]; ABCB1 3435 C>T CC, N=30, ACS+AF patients on clopidogrel and rivaroxaban",29.8%
same,"Platelet inhibition rate (%), M","[4]; ABCB1 3435 C>T CT+TT, N=73",30.9%
same,"Platelet reactivity units (PRU), M","[4]; ABCB1 3435 C>T CT+TT, N=73",135.5 PRU
same,"Platelet reactivity units (PRU), M","[4]; ABCB1 rs4148738 CC (non-carriers of T), N=19",113.3 ± 57.1 PRU and 113.3 PRU
same,"Platelet inhibition rate (%), M","[4]; ABCB1 rs4148738 CC, N=19",34.5%
same,"Platelet reactivity units (PRU), M","[4]; ABCB1 rs4148738 CT+TT (T carriers), N=84",141.0 ± 62.3 PRU and 141.0 PRU
same,"Platelet inhibition rate (%), M","[4]; ABCB1 rs4148738 CT+TT, N=84",29.7%
same,"Platelet inhibition rate (%), M","[4]; CYP2C19*2 GA+AA, N=31",28.6%
same,"Platelet reactivity units (PRU), M","[4]; CYP2C19*2 GA+AA, N=31",145.2 PRU
same,"Platelet inhibition rate (%), M","[4]; CYP2C19*2 GG, N=72",31.4%
same,"Platelet reactivity units (PRU), M","[4]; CYP2C19*2 GG, N=72",131.9 PRU
same,"Platelet inhibition rate (%), M","[4]; CYP3A5*3 AG+AA, N=19",30.4%
same,"Platelet reactivity units (PRU), M","[4]; CYP3A5*3 AG+AA, N=19",139.8 PRU
same,"Platelet inhibition rate (%), M","[4]; CYP3A5*3 GG, N=84",30.6%
same,"Platelet reactivity units (PRU), M","[4]; CYP3A5*3 GG, N=84",135.0 PRU
same,platelet inhibition level,[4]; patients with in-hospital death,63.3%
same,platelet inhibition level,[4]; patients without in-hospital death,29.6%
same,increase of risk of major adverse cardiovascular events (MACE),[5],1.5 fold
same,increase of risk of stent thrombosis,[5],2.8 fold
